How the values were obtained:
[1] = target: T1, recombinant mouse CRT (calreticulin) (Mus musculus, UniProt P14211); assay: Surface plasmon resonance binding to immobilized CRT; conditions: SPR, 25°C, 10 mM HEPES pH 7.4, 50 mM KCl, 0.5 mM CaCl2, 100 μM ZnCl2, 0.005% surfactant P-20; mouse CRT immobilized 3000 RU; 10 μl/min; mean ± SEM
T1 sequence (P14211 18-416): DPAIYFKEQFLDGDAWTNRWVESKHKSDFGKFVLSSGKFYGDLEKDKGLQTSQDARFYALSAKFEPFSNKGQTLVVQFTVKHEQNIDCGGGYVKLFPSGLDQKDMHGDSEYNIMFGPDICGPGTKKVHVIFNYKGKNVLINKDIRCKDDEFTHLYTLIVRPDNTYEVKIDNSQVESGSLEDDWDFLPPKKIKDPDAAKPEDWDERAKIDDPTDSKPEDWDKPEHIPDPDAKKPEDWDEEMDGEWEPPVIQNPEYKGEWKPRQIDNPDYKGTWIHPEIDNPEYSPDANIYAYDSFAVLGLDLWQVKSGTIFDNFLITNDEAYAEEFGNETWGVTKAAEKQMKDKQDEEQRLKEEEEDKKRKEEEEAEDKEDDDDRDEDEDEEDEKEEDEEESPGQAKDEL

[2] = system: collagen-induced arthritis in mice; conditions: 15-mer SE peptidic ligand in vivo in mice; ref [10]; cited from earlier work
[3] = system: NO signaling; assay: NO signaling activation; assay type: cell-based; conditions: read-out: EC50 NO, Table I
[4] = system: osteoclast differentiation of DBA/1 mouse BMCs; conditions: 15-mer linear peptide; ref [10]; cited from earlier work
[5] = system: trypsin/chymotrypsin; conditions: linear peptidic SE ligand, completely degraded; ref [11]; cited from earlier work
[6] = system: osteoclast differentiation of DBA/1 mouse BMCs; assay: In vitro OC differentiation, mouse bone marrow cells; assay type: cell-based; conditions: M-CSF + RANKL, 6 days
[7] = system: TRAP-positive mononuclear (pre-OC) bone marrow cells; assay: Pre-OC abundance in bone marrow of CIA mice; assay type: in vivo, mouse
Outline: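 Fresh bone marrow cells harvested from CIA mice dosed weekly i.p. with various amounts of test compound or PBS; TRAP staining used to enumerate pre-osteoclasts.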

[8] = system: bovine cortical bone disks / mouse BMC-derived OCs; assay: Ex vivo degradation of bovine bone disks; assay type: cell-based; conditions: 100 nM c(HS4-4), mouse BMCs, 10 days, OC counts and resorption pits
Outline: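 Bovine cortical bone disks (5-mm) were sonicated in water, stored dry, and sterilised in ethanol plus 30 min UV. Culture ran 10 days, medium renewed every other day. TRAP-positive OCs per disk were counted; cells were sonicated off in ammonium hydroxide; disks were stained with 1% toluidine blue for 30 s; pits were counted across the whole surface by reflected light. Mean ± SEM.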

[9] = system: bone damage in CIA mice; assay: X-ray radiological scoring of bone damage in CIA mice; assay type: in vivo, mouse; conditions: 0.8 and 8.0 ng/gm BW, N = 10, score 0-5
Outline: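 CIA mice dosed weekly i.p. with 0.8 or 8.0 ng/gm BW test compound or PBS. Limbs X-rayed on a microradiography system (anode current 25mA, 4.5 s exposure). Coded films scored blind by a rheumatologist, front and rear paws separately, 0–5 (none to complete joint destruction). N=10.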

[10] = system: collagen-induced arthritis in DBA/1 mice; assay: Collagen-induced arthritis: onset, incidence, arthritis score; assay type: in vivo, mouse; conditions: i.p.; for disease incidence: log-rank (Mantel-Cox)
[11] = system: osteoclasts in CIA joint tissues; assay: OC abundance in joint tissue of CIA mice; assay type: in vivo, mouse; conditions: various doses incl. 'subclinical'; N=10 PBS, 5 per treatment group; TRAP
Outline: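 Limbs from CIA mice given weekly i.p. test compound or PBS decalcified 14 days in 10% EDTA, paraffin-embedded, serially sectioned and stained for TRAP (or H&E). TRAP-positive multinucleated cells counted; total across front and rear paws and knees, mean ± SEM. N=10 PBS, 5 per treatment group.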

[12] = system: NO signaling; conditions: ref [11]; cited from earlier work
[13] = system: ROS production in RAW 264.7 pre-OC cells; assay: ROS production; assay type: cell-based, mouse; conditions: RAW 264.7, 3 × 10^4/well, in words
Outline: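 RAW 264.7 cells, 3×10^4 per well, exposed to various test compound concentrations and loaded with CM-H2DCFDA. Fluorescence (ex 488/em 515 nm) read every 5 min over 500 min; ROS expressed as FU/min.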

[14] = system: bone matrix degradation by DBA/1 mouse BMC-derived OCs; assay: Degradation of artificial; assay type: cell-based; conditions: 100 nM c(HS4-4), primary DBA/1 BMCs, day 15, Von Kossa
Outline: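 Test compound (100 nM) or PBS was added to mouse BMC cultures on osteoblast-derived matrix. SaOS-2 cells (12,000/well) grew in McCoy's 5A/15% FBS; at 80–90% confluence they were switched to osteoblast differentiation medium (10% FBS, 2mM glutamine, ascorbic acid, 10mM β-glycerol phosphate) for 20–25 days, then removed with 15mM NH4OH. DBA/1 BMCs (200,000/well) received M-CSF 10 ng/ml for 2 days, then M-CSF plus RANKL 20 ng/ml. At day 15, cells were removed; remaining matrix was Von Kossa-stained, photographed and area-quantified.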

[15] = system: osteoclast formation of BMCs harvested from CIA mice; assay: Ex vivo OC differentiation of BMCs from treated CIA mice; assay type: in vivo, mouse; conditions: 6 days OC-differentiating culture, dose-dependent pattern
Outline: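 DBA/1 mice (7 weeks) were immunised intradermally at the tail base with 100 μg chicken CII in CFA. They received test compound intraperitoneally once weekly at 0.0, 0.8, 8 or 80 ng/gm BW in 50 μl PBS. Bone marrow cells were then cultured for 6 days under OC-differentiating conditions (M-CSF 10 ng/ml; RANKL 20 ng/ml added after day 2). TRAP-positive multinucleated cells (>3 nuclei) were counted.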

[16] = system: erosive bone damage in CIA mice; assay: Micro-CT of bone damage in CIA mice; assay type: in vivo, mouse; conditions: all treated mice, various doses
Outline: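 Limbs from arthritic mice fixed in 10% formalin, stored in 70% ethanol, scanned in water: 80 kV, 80 μA, 0.508 mm Al filter plus acrylic beam flattener, 1600 ms/frame, 400 views at 0.5°, 4 frames averaged, 2×2 binning, 18 μm voxels. Bone masks for carpals, tarsals, calcaneus, talus, phalanges; thresholds 2000 HU cortical, 1200 HU trabecular.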

[17] = 80 ng/gm BW per week, N=10 per group
[18] = 800 ng/gm BW per week, N=10 per group

65-KDLLEQKRAAVDTYC-79 [65-79*0401]
Affinity to CRT, ka [1]: 5.1 ± 4.8 ×10^4 1/Ms
Affinity to CRT, kd [1]: 7.4 ± 3.1 ×10^−3 1/s
effect on erosive bone damage in CIA [2]: enhanced erosive bone damage in collagen-induced arthritis
EC50 [3]: 60 µM
osteoclastogenesis activation [4]: can activate osteoclastogenesis
time to complete degradation by trypsin/chymotrypsin [5]: ≤ 30 min

70-QKRAA-74 [70-74*0401]
Affinity to CRT, ka [1]: 2.9 ± 2.9 ×10^2 1/Ms
Affinity to CRT, kd [1]: 5.6 ± 5.1 ×10^−3 1/s

cQKRAA [c(HS4-4)]
Affinity to CRT, ka [1]: 2.7 ± 0.5 ×10^3 1/Ms
Affinity to CRT, kd [1]: 1.4 ± 0.2 ×10^−3 1/s
OC differentiation (in words) [6]: markedly enhanced OC differentiation in a dose-dependent manner
TRAP-positive pre-OC cells in bone marrow ([7]; 80 ng/gm BW group): peak effect
TRAP-positive mononuclear (pre-OC) cells in bone marrow, dose dependence ([7]; all c(HS4-4)-treated mice): dose-dependent effect
degradation of bovine bone disks [8]: higher capacity to degrade artificial bone matrix and bovine bone disks ex vivo
bone damage (radiological score, X-ray) [9]: significantly higher bone damage
CIA soft tissue disease parameters (onset, incidence, score) ([10]; 0.8 ng/gm BW per week): no effect on any of the three CIA soft tissue disease parameters
CIA soft tissue disease parameters (onset, incidence, score) ([10]; 8.0 ng/gm BW per week): no effect on any of the three CIA soft tissue disease parameters
disease onset [10, 17]: significantly facilitated disease onset
mean arthritis scores (joint swelling) ([10]; 80 ng/gm BW per week, N=10 per group, 4-point scale per paw): significantly increased mean arthritis scores
disease incidence [10, 17]: increased disease incidence
mean arthritis scores, effect in the higher dose ([10]; 800 ng/gm BW per week ("the higher dose"), N=10 per group): but not in the higher dose
disease onset [10, 18]: significantly facilitated disease onset
disease incidence [10, 18]: increased disease incidence
EC50 [3]: 0.001 µM
OC numbers in arthritic joints [11]: significantly higher numbers of OCs
NO signaling activation, concentration [12]: low nM concentrations
ROS signaling [13]: activated ROS signaling
degradation of artificial bone matrix [14]: higher capacity to degrade artificial bone matrix
OCs formed ex vivo by BMCs from treated CIA mice [15]: significantly higher numbers of OCs in a similar dose-dependent pattern
erosive bone damage (micro-CT) [16]: more severe erosive bone damage

— paper PMC3753203 (Journal of immunology (Baltimore, Md. : 1950), 2013)
